According to publication PMC4975651 (Molecular cell, 2016):

System: Slug, CD44, EGFR, and VEGFA genes
Format: cell-based, human
Conditions: ectopic expression, ZMYND8-depleted DU145 cells, n = 5
In short: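 DU145 cells were infected with shZMYND8-97 lentivirus, then transfected with control vector, wild-type FLAG-ZMYND8, PHD point mutants (D108A, F109D) or a Bromo mutant (YN/AA). Construct expression was checked by western blot. DU145 cells treated with shLuciferase and transfected with control vector served as the control. CD44, Slug, VEGFA and EGFR expression was measured across 5 replicates.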

B1: FLAG-ZMYND8: ectopically expressed WT FLAG-ZMYND8 (protein, UniProt Q9ULU4 1-1186, looked up)
MYND-type zinc …: MDISTRSKDPGSAERTAQKRKFPSPPHSSNGHSPQDTSTSPIKKKKKPGLLNSNNKEQSELRHGPFYYMKQPLTTDPVDVVPQDGRNDFYCWVCHREGQVLCCELCPRVYHAKCLRLTSEPEGDWFCPECEKITVAECIETQSKAMTMLTIEQLSYLLKFAIQKMKQPGTDAFQKPVPLEQHPDYAEYIFHPMDLCTLEKNAKKKMYGCTEAFLADAKWILHNCIIYNGGNHKLTQIAKVVIKICEHEMNEIEVCPECYLAACQKRDNWFCEPCSNPHPLVWAKLKGFPFWPAKALRDKDGQVDARFFGQHDRAWVPINNCYLMSKEIPFSVKKTKSIFNSAMQEMEVYVENIRRKFGVFNYSPFRTPYTPNSQYQMLLDPTNPSAGTAKIDKQEKVKLNFDMTASPKILMSKPVLSGGTGRRISLSDMPRSPMSTNSSVHTGSDVEQDAEKKATSSHFSASEESMDFLDKSTASPASTKTGQAGSLSGSPKPFSPQLSAPITTKTDKTSTTGSILNLNLDRSKAEMDLKELSESVQQQSTPVPLISPKRQIRSRFQLNLDKTIESCKAQLGINEISEDVYTAVEHSDSEDSEKSDSSDSEYISDDEQKSKNEPEDTEDKEGCQMDKEPSAVKKKPKPTNPVEIKEELKSTSPASEKADPGAVKDKASPEPEKDFSEKAKPSPHPIKDKLKGKDETDSPTVHLGLDSDSESELVIDLGEDHSGREGRKNKKEPKEPSPKQDVVGKTPPSTTVGSHSPPETPVLTRSSAQTSAAGATATTSTSSTVTVTAPAPAATGSPVKKQRPLLPKETAPAVQRVVWNSSSKFQTSSQKWHMQKMQRQQQQQQQQNQQQQPQSSQGTRYQTRQAVKAVQQKEITQSPSTSTITLVTSTQSSPLVTSSGSMSTLVSSVNADLPIATASADVAADIAKYTSKMMDAIKGTMTEIYNDLSKNTTGSTIAEIRRLRIEIEKLQWLHQQELSEMKHNLELTMAEMRQSLEQERDRLIAEVKKQLELEKQQAVDETKKKQWCANCKKEAIFYCCWNTSYCDYPCQQAHWPEHMKSCTQSATAPQQEADAEVNTETLNKSSQGSSSSTQSAPSETASASKEKETSAEKSKESGSTLDLSGSRETPSSILLGSNQGSDHSRSNKSSWSSSDEKRGSTRSDHNTSTSTKSLLPKESRLDTFWD
modifications: FLAG tag
- expression levels of Slug, CD44, EGFR, and VEGFA genes: significantly downregulated
